Measured values collected from several papers.
Lines come from different studies, so protocols differ.
Target: Serine/threonine-protein kinase STK11 (STK11, Homo sapiens, UniProt Q15831)
Sequence (Q15831 1-433, as in one of the studies): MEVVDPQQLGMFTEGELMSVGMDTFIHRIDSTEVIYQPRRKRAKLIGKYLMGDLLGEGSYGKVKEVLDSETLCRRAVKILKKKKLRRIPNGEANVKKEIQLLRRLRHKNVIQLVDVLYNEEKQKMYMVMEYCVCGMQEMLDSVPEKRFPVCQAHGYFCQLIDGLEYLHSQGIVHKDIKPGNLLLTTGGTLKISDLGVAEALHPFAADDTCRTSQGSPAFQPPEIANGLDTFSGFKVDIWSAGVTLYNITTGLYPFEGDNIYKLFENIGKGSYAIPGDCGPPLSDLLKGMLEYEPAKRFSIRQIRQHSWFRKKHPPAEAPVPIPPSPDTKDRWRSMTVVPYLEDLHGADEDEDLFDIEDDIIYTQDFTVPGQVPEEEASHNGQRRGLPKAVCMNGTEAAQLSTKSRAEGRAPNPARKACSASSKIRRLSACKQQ

SMILES	test	conditions	remaining binding
C[C@H]1CCN(c2nccc(-c3cnn4ncccc34)n2)C1	binding	1 µM	80%
O=C(NCC1CCOCC1)c1n[nH]cc1NC(=O)c1c(F)cccc1F	binding, competition with immobilised ligand	1 µM	100%
COc1cnc(Nc2cccc(S(N)(=O)=O)c2)nc1N1CCN(c2ccccc2)CC1	binding, competition with immobilised ligand	1 µM	82%
CC(C)(C)c1ccc(-c2nc(CBr)nn2-c2cccc(O)c2)cc1	cell-free assay, competition with immobilised ligand	10 µM	100%
CN(C)c1nccc(-c2cnc3ncccn23)n1	binding	1 µM	100%
COc1cnc(Nc2cccc(S(N)(=O)=O)c2)nc1N1CCN(c2ccccc2)C(=O)C1	binding, competition with immobilised ligand	1 µM	100%
O=C(c1ccc(Nc2ncc(Cl)c(-c3ccc(Cl)s3)n2)cc1)N1CCC(N2CCCC2)CC1	binding, competition with immobilised ligand	1 µM	7.2%
C=CC(=O)N1CCC(C(=O)NCC(=O)N2CCN(c3nc(-c4cnc(N)nc4C(F)F)nc(N4CCOCC4)n3)CC2)CC1	binding, competition with immobilised ligand	1 µM	100%
C[C@@H]1CN(c2ccc3ncc(-c4ccc5[nH]nc(C6CC6)c5c4)n3n2)C[C@H](C)O1	binding, competition with immobilised ligand	0.5 µM	94%
CO[C@H]1CC[C@H](CNc2ccc(S(=O)(=O)NC(=O)c3ccc(N4CCN(CC5=C(c6ccc(Cl)cc6)CC(C)(C)CC5)CC4)cc3Oc3cnc4[nH]ccc4c3)cc2[N+](=O)[O-])CC1	cell-free assay, competition with immobilised ligand	1 µM	59%
C[C@@H](c1ccc(-n2cnc3c(N)ncnc32)cc1)N1CCc2nn(C)c(Cc3ccccc3)c2C1=O	binding, competition with immobilised ligand	0.1 µM	100%
N[C@H]1CCN(c2nccc(-c3cnn4ncccc34)n2)C1	binding	1 µM	65%
CN(C)C(=O)Cn1cc(-c2nc([C@@](C)(c3ccc(-c4cnc(N)nc4)cc3)C3CC3)no2)cn1	cell-free assay, competition with immobilised ligand	1 µM	77%
O=C(NCCCN1CCOCC1)c1ccc(Nc2nccc(-c3cc4ccccc4s3)n2)cc1	binding, competition with immobilised ligand	1 µM	3.9%
O=C(NC[C@@H]1[C@H]2CN(C(=O)OCc3cc(C(F)(F)F)cc(C(F)(F)F)c3)C[C@@H]12)c1ccc2[nH]nnc2c1	cell-free assay, competition with immobilised ligand	1 µM	100%
Cc1cnn2ncc(-c3ccnc(N(C)C)n3)c2c1	binding	1 µM	99%
O=C(Nc1cccnn1)N1CCC(=Cc2cccc(Oc3ccc(C(F)(F)F)cn3)c2)CC1	cell-free assay, competition with immobilised ligand	1 µM	100%
CCN1CCN(Cc2ccc(C(=O)Nc3ccc(C)c(Oc4ccc5c(c4)CC(=O)N5)c3)cc2C(F)(F)F)CC1	binding, competition with immobilised ligand	1 µM	100%
O=C(O)[C@@H]1[C@@H](Cn2nnc3ccccc3c2=O)CC[C@H]1C(=O)c1ccc(OCCC2CCOCC2)cc1	cell-free assay, competition with immobilised ligand	1 µM	94%
O=C(c1ccc(Nc2ncc(Cl)c(-c3cc4ccccc4s3)n2)cc1)N1CCC(N2CCCC2)CC1	binding, competition with immobilised ligand	1 µM	1.6%
CN(CCCC(F)(F)F)c1nccc(-c2cnn3ncccc23)n1	binding	1 µM	100%
C[C@H](c1ccc(F)cc1)N(Cc1cccc(C(=O)O)c1)C(=O)c1cnc2ccccc2c1	cell-free assay, competition with immobilised ligand	1 µM	100%
CN(C)c1nccc(-c2cnn3ncccc23)n1	binding	1 µM	100%
Nc1c(C(=O)NCc2ccc(C(=O)NCCCC3CCCCC3)cc2)cnn1-c1ccccc1	cell-free assay, competition with immobilised ligand	0.1 µM	100%
